Test results published in ChEMBL document CHEMBL5325427.
Converted amounts (≈) assume the structure as drawn. The source made the active and inactive calls. No cut-off for these calls is given here.

Columns and labels:
[1] = molecular target: Replicase polyprotein 1ab (Severe acute respiratory syndrome coronavirus 2) (UniProt P0DTD1); test: Inhibition of SARS-CoV-2 3CLpro at 10 ug/ml preincubated with enzyme for 30 mins followed by substrate addition and measured after 4 hrs by fluorescence based analysis; settings: dose 10.0 µg/ml, time 4.5 hrs
Outline: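 Recombinant SARS-CoV-2 3CLpro (1.5 ng/μl) was pre-incubated with compound 30 min at RT. Fluorogenic substrate was added to a final 40 μM and incubated 4 h at RT. Fluorescence was read at Ex 360/Em 460 nm. Wells were run in triplicate and blank was subtracted.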

[2] = molecular target: Replicase polyprotein 1ab (Severe acute respiratory syndrome coronavirus 2, UniProt P0DTD1); test: Inhibition of recombinant SARS CoV-2 PL protease incubated for 2 hrs followed by substrate addition and measured after 1 hr by fluorescence based analysis
[3] = molecular target: Replicase polyprotein 1ab (Severe acute respiratory syndrome coronavirus 2) (UniProt P0DTD1); test: Inhibition of recombinant SARS CoV-2 PL protease at 25 ug/ml incubated for 2 hrs followed by substrate addition and measured after 1 hr by fluorescence based analysis relative to control; settings: dose 25.0 µg/ml, time 3.0 hrs
[4] = Stability in human microsomes assessed as compound remaining at 1 uM measured after 60 mins in absence of NADPH by LC-MS-MS analysis; type: ADME, Microsome; settings: read-out: Stability
Outline: (§1)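 Compound was incubated in liver microsomes without NADPH. Percent remaining was measured after 60 min.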

[5] = Stability in CD-1 mouse liver microsomes assessed as half life at 1 uM in presence of NADPH by LC-MS-MS analysis; type: ADME, Microsome
[6] = Selectivity index, ratio of CC50 for African green monkey Vero E6 cells to IC50 for antiviral activity against SARS-CoV-2 NRC-03-nhCoV infected in african green monkey Vero E6 cells; type: toxicity, cell-based, Vero C1008; settings: read-out: Ratio CC50/IC50
[7] = Stability in human liver microsomes assessed as half life at 1 uM in presence of NADPH by LC-MS-MS analysis; type: ADME, Microsome
[8] = Aqueous solubility of the compound in PBS buffer at pH 7.4 at 200 uM by microplate reader method; type: physicochemical
[9] = Stability in CD-1 mouse liver microsomes assessed as compound remaining at 1 uM measured after 60 mins in absence of NADPH by LC-MS-MS analysis; type: ADME, Microsome; settings: read-out: Stability; outline: as §1
SARS-CoV-2 = test: Antiviral activity against SARS-CoV-2 NRC-03-nhCoV infected in african green monkey Vero E6 cells assessed as inhibition of viral growth pre-infected cells with virus for 1 hr followed by compound addition for 1 hr and measured after 72 hrs by crystal violet staining based analysis; type: functional, organism-based; settings: Severe acute respiratory syndrome coronavirus 2, NRC-03-nhCoV, Vero C1008
Vero C1008 = test: (§2) Cytotoxicity against African green monkey Vero E6 cells measured after 72 hrs by crystal violet staining based analysis; type: toxicity, cell-based; settings: chlorocebus sabaeus, vero c1008, 72 h
Outline: (§3)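 Vero-E6 cells were seeded at 3 × 10^5 cells/mL, grown 24 h at 37 °C with 5% CO2, then given graded compound concentrations in triplicate for 72 h. Stocks were made in 10% DMSO in DMEM. Cells were fixed in 10% formalin, stained with 0.1% crystal violet, dissolved in methanol and read at A570. CC50 was taken by nonlinear regression of log concentration versus normalised response against untreated cells.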

[10] = as §2; type: toxicity, cell-based, Vero C1008; settings: chlorocebus sabaeus, Vero E6 cells; outline: as §3

| Structure (SMILES) | inhibition [1] | IC50 [2] [µM] | further results |
| --- | --- | --- | --- |
| COC(=O)[C@@H]1CC2(C(=O)Nc3ccccc32)C2CC[C@@]3(OC)C=CC(=O)C[C@H]3N21 (stereo not given in full) | inactive | 10.3 |  |
| COc1ccc2[nH]cc(CCN3C(=O)[C@H](c4nnc(-c5cccc(C(F)(F)F)c5)o4)[C@H](CC(=O)O)COc4ccccc4[C@@H]3C(=O)NC(C)(C)C)c2c1 | inactive | 1.16 |  |
| COC(=O)C[C@@H]1COc2ccccc2[C@H](C(=O)NC(C)(C)C)N(CCc2c[nH]c3ccc(OC)cc23)C(=O)[C@@H]1c1nnc(-c2cccc(C(F)(F)F)c2)o1 | inactive |  |  |
| FC(F)(F)Oc1ccc(N/N=C2/C=C[C@@]3(CC2)CC[C@@H]2NCCc4cccc5[nH]c3c2c45)cc1 | inactive | 27.5 |  |
| COC(=O)[C@H](Cc1ccc(OC)c(OC)c1)N1CC(c2cc(C)ccc2O)=N[C@@H](Cc2ccc(OC)c(OC)c2)C1=O | inactive | 47.8 | inhibition [3]: 50% |
| CC1(C)[C@H]2COc3ccc4ccccc4c3[C@H]2N=C2SC=C(c3ccc(S(=O)(=O)N4CCOCC4)cc3)N21 | inactive | 0.121 | remaining at 1 h, 1 µM [4]: 119%; t1/2 [5]: 11.2 min; selectivity ratio [6]: 0.64; t1/2 [7]: 5.7 min; solubility at 200 µM [8]: 56.1 µM (≈ 30.7 µg/mL); remaining at 1 h, 1 µM [9]: 92%; IC50 (SARS-CoV-2): 67.6 µg/mL (≈ 123 µM); CC50 (Vero C1008): 43.12 µg/mL (≈ 78.7 µM) |
| COC(=O)CC1COc2c(cc3c4c2CCCN4CCC3)-c2c(NC(C)(C)C)n3c(-c4ccc(F)cc4)c(C)sc3[n+]21 (stereo not given) | inactive | 5.57 |  |
| C[C@]12C=CC(=O)C[C@H]1N1CCc3cccc4[nH]cc(c34)C1CO2 (stereo not given in full) | inactive | 19.7 |  |
| COc1ccc2[nH]c3c(c2c1)C[C@]1(OC)CC[C@H]2c4c[nH]c5cccc(c45)CCN2[C@@H]1C3 | inactive | 32.6 |  |
| Cc1ccc(N)cc1C(=O)N[C@H](C)c1cccc2ccccc12 | inactive |  |  |
| CO[C@@]12C=CC(=O)C[C@@H]1[n+]1c(c(NC(C)(C)C)n3c(-c4ccccc4)c(-c4ccccc4)sc31)CC2.O=S(=O)([O-])C(F)(F)F | inactive |  | selectivity ratio [6]: 0.41; IC50 (SARS-CoV-2): 217 µg/mL; CC50 at 72 h [10]: 89.7 µg/mL |
| CC1=C(c2cccc3c2OCO3)N2C(=N[C@@H]3c4c(ccc5ccccc45)OC[C@@H]3C2(C)C)S1 | inactive | 72.8 | inhibition [3]: 50% |
| COC(=O)CC1COc2c(cc3c4c2CCCN4CCC3)-c2c(NC(C)(C)C)n3c(-c4ccccc4)c(-c4ccccc4)sc3[n+]21 (stereo not given) | inactive |  |  |
